Active and inactive are the calls of the source. The rule behind the calls is not given here.

Assay [1] deals with HL-60. Nature of the assay: Induction of apoptosis in human HL-60 cells upto 30 uM after 48 hrs by flow cytometry. It counts as functional, cell-based. In outline:
(§1)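 HL-60 cells exposed to 30 µM for 48 h. Hypodiploid (apoptotic) fraction quantified by flow cytometry; average ± SE of triplicate determinations from a representative experiment.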
In general terms: In flow cytometry, cells or beads pass a laser one at a time.

Assay [2] relates to HL-60. Nature of the assay: Cell cycle arrest in human HL-60 cells assessed as accumulation at G2-M phase at 30 uM after 48 hrs by flow cytometry. In kind it is functional. In outline: (§2)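 Cells grown in RPMI 1640 with 10% heat-inactivated FBS at 37 °C, 5% CO2, exposed to 30 µM for 48 h. Washed in ice-cold PBS, fixed in 75% ethanol at -20 °C for 1 h, then stained with 50 µg/mL propidium iodide plus 100 µg/mL RNase A for 1 h at 37 °C in the dark. Phase distribution read by flow cytometry; mean ± SEM of two experiments.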

The test system of assay [3] is HL-60. Briefly: Cell cycle arrest in human HL-60 cells assessed as accumulation at S phase at 30 uM after 48 hrs by flow cytometry. In kind it is functional. Put shortly:
as §2

The test system of assay [4] is HL-60. Nature of the assay: Cell cycle arrest in human HL-60 cells assessed as accumulation at G0/G1 phase at 30 uM after 48 hrs by flow cytometry. In kind it is functional. In outline:
as §2

Assay [5] concerns HL-60. Nature of the assay: Cell cycle arrest in human HL-60 cells assessed as accumulation at sub G0/G1 phase at 30 uM after 48 hrs by flow cytometry. In kind it is functional. Put shortly:
as §2

Another assay relates to A549. Nature of the assay: Cytotoxicity against human A549 cells after 72 hrs by MTT assay. In kind it is functional, cell-based. Conditions: A549, 72 h. Put shortly:
(§3)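 Exponentially growing cells, 1 × 10^4 per well in RPMI 1640 with 10% FBS, treated with 0.3-100 µM for 72 h. DMSO at most 0.1% (v/v). Viability read by MTT reduction as absorbance at 570 nm and expressed as survival relative to control wells. IC50 obtained by curve fitting; means ± SE of three independent experiments, each in triplicate.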
In general terms: Tetrazolium dyes change colour on reduction, which living cells bring about.

For another assay, the system named is U-937. Nature of the assay: Cytotoxicity against human U937 cells after 72 hrs by MTT assay. In kind it is functional, cell-based. Particulars: U-937, 72 h. Put shortly: as §3
The test system of assay [6] is HL-60. Briefly: Cytotoxicity against human HL-60 cells after 72 hrs by MTT assay. In kind it is functional, cell-based. Particulars: HL-60, 72 h. In outline:
as §3

The subject of assay [7] is SK-MEL-1. Briefly: Cytotoxicity against human SK-MEL-1 cells after 72 hrs by MTT assay. In kind it is functional, cell-based. Particulars: SK-MEL-1, 72 h. In outline:
as §3

Assay [8] deals with HL-60. Briefly: Effect on cell death in human HL-60 cells assessed as induction of procaspase 3 cleavage at 30 uM. In kind it is functional, cell-based. In outline: (§4)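 HL-60 cells (1 × 10^6) treated in RPMI 1640, lysed in Tris-HCl pH 6.8 with 2% SDS and boiled. Lysates run on 12% SDS-PAGE, transferred to PVDF and probed with anti-caspase-3, -6 or -7 antibodies, then HRP secondary. Bands detected by chemiluminescence; loading checked by Ponceau S staining. One representative blot of three.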

Assay [9] deals with HL-60. Nature of the assay: Induction of apoptosis in human HL-60 cells at 30 uM after 48 hrs by flow cytometry. It counts as functional. In outline:
as §1

Assay [10] relates to HL-60. Nature of the assay: Induction of apoptosis in human HL-60 cells assessed as internucleosomal DNA fragmentation at 30 uM after 24 hrs by ethidium bromide assay. In kind it is functional, cell-based. In outline:
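HL-60 cells exposed to 30 µM for 24 h. Total cellular DNA isolated, electrophoresed on 2% agarose, stained with ethidium bromide and inspected under UV for internucleosomal laddering.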

The subject of assay [11] is SK-MEL-1. Nature of the assay: Induction of apoptosis in human SK-MEL-1 cells assessed as apoptotic bodies at 30 uM after 24 hrs by fluorescence microscopy. It counts as functional, cell-based. Put shortly: (§5)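 HL-60 or SK-MEL-1 cells exposed to 30 µM, then DNA-stained with Hoechst 33258 (bisbenzimide). Chromatin condensation, fragmentation and apoptotic bodies assessed by fluorescence microscopy.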

Assay [12] has as its system SK-MEL-1. Briefly: Induction of apoptosis in human SK-MEL-1 cells assessed as fragmentated and condensed chromatin at 30 uM after 24 hrs by fluorescence microscopy. It counts as functional, cell-based. In outline: as §5
Assay [13] relates to HL-60. Briefly: Induction of apoptosis in human HL-60 cells assessed as apoptotic bodies at 30 uM after 24 hrs by fluorescence microscopy. It counts as functional, cell-based. In outline:
as §5

The subject of assay [14] is HL-60. Briefly: Induction of apoptosis in human HL-60 cells assessed as fragmentated and condensed chromatin at 30 uM after 24 hrs by fluorescence microscopy. In kind it is functional, cell-based. In outline:
as §5

In assay [15] the test system is HL-60. Nature of the assay: Effect on cell death in human HL-60 cells assessed as induction of procaspase 6 cleavage at 30 uM. It counts as functional, cell-based. In outline:
as §4

The subject of assay [16] is HL-60. Briefly: Effect on cell death in human HL-60 cells assessed as induction of procaspase 7 cleavage at 30 uM. It counts as functional, cell-based. In outline: as §4

With `C=C1C(=O)O[C@H]2[C@H]1[C@@H](O)C[C@@]1(C)[C@H](O)CCC(=C)[C@@H]21`, the result in the assay on HL-60 [1] was inactive.

One may read the IC50 as the point on the concentration scale where inhibition reaches its midpoint. A lower IC50 goes with greater potency. Turning to `COc1cc([C@@H]2c3cc4c(cc3[C@@H](O[C@@H]3O[C@@H]5CO[C@@H](C)O[C@H]5[C@H](O)[C@H]3O)[C@H]3COC(=O)[C@H]23)OCO4)cc(OC)c1O` [ETOPOSIDE], the Activity in the assay with HL-60 [2] is listed as 2.6%; with HL-60 [3] it was 17.1%; with HL-60 [4], 29.4%; with HL-60 [5], 47.7%. Moreover, the IC50 was 5.9 µM in the assay on A549, 0.92 µM in the assay on U-937, 0.25 µM in the assay with HL-60 [6] and above 30 µM with SK-MEL-1 [7].

As for `C=C1C(=O)O[C@H]2/C=C(/C)[C@@H](OC(C)=O)CC/C(C)=C/[C@@H](OC(=O)/C(C)=C/C)[C@H]12`, the result in the assay on HL-60 [1] was inactive.

Regarding `C=C1C(=O)O[C@H]2C[C@@]3(C)[C@H](OC(C)=O)CC[C@@](C)(O)[C@H]3[C@@H](OC(C)=O)[C@H]12`, the outcome with HL-60 [8], in the assay with HL-60 [10], with SK-MEL-1 [11], in the assay on SK-MEL-1 [12], with HL-60 [13] and in the assay on HL-60 [14] was Active. For the same compound, the outcome in the assay on HL-60 [15] and in the assay with HL-60 [16] was Active. Moreover, the Activity with HL-60 [9] came to 12%; in the assay with HL-60 [2] it was 21.8%; in the assay with HL-60 [3] it was 21.5%; with HL-60 [4], 39.3%; in the assay on HL-60 [5], 11.8%. Also, the IC50 is above 100 µM in the assay on A549, 10.4 µM with U-937, 13.3 µM with HL-60 [6] and 27.9 µM in the assay on SK-MEL-1 [7].

For `C=C1C(=O)O[C@H]2C[C@@]3(C)[C@H](O)CCC(=C)[C@H]3[C@@H](OC(=O)/C(C)=C/C)[C@H]12`, in the assay on HL-60 [1], the result was inactive.

Turning to `C=C1C(=O)O[C@H]2C[C@@]3(C)[C@H](OC(C)=O)CCC(=C)[C@H]3[C@@H](OC(=O)/C(C)=C/C)[C@H]12`, the outcome in the assay with HL-60 [1] was inactive.

`C=C1CC[C@@H](OC(C)=O)[C@]2(C)C[C@H](OC(C)=O)[C@H]3C(=C)C(=O)O[C@@H]3C12` (stereo not given in full): the outcome with HL-60 [8], in the assay on HL-60 [10], in the assay with SK-MEL-1 [11], with SK-MEL-1 [12], in the assay on HL-60 [13] and in the assay with HL-60 [14] was Active. Moreover, the result with HL-60 [15] and in the assay with HL-60 [16] was Active. The Activity with HL-60 [9] was determined as 30%; in the assay with HL-60 [2], 18.5%; in the assay on HL-60 [3], 22%; with HL-60 [4], 26.8%; in the assay on HL-60 [5] it was 30%. Besides, the IC50 in the assay with A549 was 72.4 µM; in the assay on U-937, 9.2 µM; in the assay with HL-60 [6] it was 9.4 µM; in the assay on SK-MEL-1 [7], 14.3 µM.

On to `C=C1C[C@@H]2OC(=O)C(=C)[C@H]2[C@H](OC(=O)/C(C)=C\C)/C=C(\C)CCC1=O`, for which, in the assay with HL-60 [1], the outcome was inactive.

On to `C=CC(C)(O)C/C=C/C(C)(O)CCC(OC(C)=O)C(=C)C` (stereo not given), for which, in the assay with HL-60 [1], the outcome was inactive.

Turning to `C=C1C(=O)O[C@H]2C[C@@]3(C)[C@H](O)CC[C@@](C)(O)[C@H]3[C@@H](O)[C@H]12`, the result in the assay on HL-60 [1] was inactive.

Regarding `C=C1C(=O)O[C@H]2C[C@@]3(C)[C@H](OC(C)=O)CC[C@@](C)(O)[C@H]3[C@@H](O)[C@H]12`, the result in the assay with HL-60 [1] was inactive. The IC50 in the assay with A549, in the assay on U-937, in the assay on HL-60 [6] and in the assay with SK-MEL-1 [7] was above 100 µM in each case.

With `C=C1C(=O)O[C@H]2/C=C(/C)[C@@H](O)CC/C(C)=C/[C@@H](OC(=O)/C(C)=C/C)[C@H]12`, in the assay with HL-60 [1], the result was inactive.
